Compounds with a hit are over-represented: about 0.4% of the library has one in this group of screens.
ERp5 inh = blocks human ERp5 reductase activity on insulin; ERp5 insulin aggregation, absorbance 650 nm, 90 min; inhibition, % at 9.99 µM; AID 651711; 350,000 tested, 0.05% active;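 active means mean replicate inhibition above about 25%, with every replicate also reaching it, limit read from the data, passing the limit was not always enough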
Target sequence (Q15084 whole entry, looked up): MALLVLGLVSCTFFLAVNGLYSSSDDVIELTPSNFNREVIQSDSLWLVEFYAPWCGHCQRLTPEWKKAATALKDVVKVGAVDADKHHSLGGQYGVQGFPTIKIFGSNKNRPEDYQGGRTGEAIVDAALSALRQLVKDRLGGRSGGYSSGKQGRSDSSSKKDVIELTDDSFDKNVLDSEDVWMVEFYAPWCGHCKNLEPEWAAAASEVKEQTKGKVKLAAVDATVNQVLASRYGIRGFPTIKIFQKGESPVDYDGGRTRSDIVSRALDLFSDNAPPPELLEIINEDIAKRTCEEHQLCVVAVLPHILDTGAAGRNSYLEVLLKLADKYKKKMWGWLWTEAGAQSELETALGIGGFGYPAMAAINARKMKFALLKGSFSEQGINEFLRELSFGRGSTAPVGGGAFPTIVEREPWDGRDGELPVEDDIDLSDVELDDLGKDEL
TbMetRS inhib = Trypanosoma brucei MetRS inhibition; purified T. brucei MetRS, ATP depletion, Kinase-Glo luminescence; inhibition, % at 11.9 µM; AID 624268; 360,000 tested, 0.4% active;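 active means inhibition above a per-plate cutoff of the control wells' mean inhibition plus 3 SD, cut at about 5.5% in these data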
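Assay system: T. brucei methionyl-tRNA synthetase, purified | Medium: HEPES buffer with MgCl2, KCl, DTT, spermine, BSA, pyrophosphatase | Compound: 11.9 µM single point | Incubation: 15 min enzyme-compound preincubation, 2 h reaction, 10 min detection, 25 °C | Measured by: Kinase-Glo luciferase luminescence reporting remaining unconsumed ATP | Measure: % inhibition normalized to control-well medians | Replication: Singlicate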
PDI inh = PDI (human) enzyme inhibition. P07237. inhibition, % at 10 µM. 350,000 tested, 0.052% active. PDI insulin aggregation turbidity, A650, 90 min. AID 588391;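 active means mean inhibition across replicates of 30% or more, whatever share of single replicates reach that level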
Numbers stand for hits; n = inactive; x = not tested or not shown.

SMILES	ERp5 inh	TbMetRS inhib	PDI inh
COc1ccc(C(=O)NC(C)CCc2ccccc2)cc1[N+](=O)[O-] (configuration not stated)	n	n	n
COc1cccc(S(=O)(=O)N[C@H]2C=C[C@@H](CC(=O)NCc3ccc(Cl)cc3)O[C@H]2CO)c1	n	x	x
N#C[C@@H]1[C@@H](c2ccccc2C2=CCCC2)[C@@H](CO)N1C(=O)NC1CCCC1	n	x	x
CCN1C(=O)C2C(c3ccccc3F)NC(Cc3ccc(O)cc3)(C(=O)OC)C2C1=O (configuration not stated)	x	n	53
O=C(Nc1ccccc1F)Nc1cc(S(=O)(=O)N2CCOCC2)ccc1N1CCCC1	n	n	n
CNC[C@@H]1Oc2ccc(NC(=O)C3CCCCC3)cc2CC(=O)N([C@@H](C)CO)C[C@@H]1C	n	x	x
Cc1ccc(S(=O)(=O)N[C@@H]2CC[C@@H](CCn3cc(-c4ccccc4F)nn3)O[C@H]2CO)cc1	n	x	x
C[C@@H]1CN([C@H](C)CO)S(=O)(=O)c2ccc(-c3cccc(F)c3)cc2O[C@H]1CN(C)C(=O)Nc1cc(F)ccc1F	n	x	x
O=C(c1cccc(F)c1)N1CCCCN2[C@H](C1)[C@H](c1ccc(-c3ccccc3)cc1)[C@@H]2CO	28	x	x
Cc1cc(Br)ccc1NC(=O)CN(C)C(=O)c1ccc(-n2cncn2)c([N+](=O)[O-])c1	n	n	n
CC(C)Cc1nnc(NC(=O)c2ccc(-n3cncn3)c([N+](=O)[O-])c2)s1	n	n	n
O=C(C[C@@H]1C=C[C@H](NC(=O)C2CCOCC2)[C@@H](CO)O1)NCC1CC1	n	x	x
COc1nc(Nc2cccc(F)c2)nc(OC)n1	n	n	n
C[C@H]1CN([C@@H](C)CO)C(=O)Cc2cc(NC(=O)Nc3cccc4ccccc34)ccc2O[C@H]1CN(C)C(=O)Nc1cccc2ccccc12	26	x	x
C[C@H](CO)N1C[C@H](C)[C@H](CN(C)C(=O)Cc2ccccc2)OCCCC[C@H](C)Oc2ccc(NC(=O)Nc3ccc(C(F)(F)F)cc3)cc2C1=O	n	x	x
O=C(NC1Cc2ccccc2C1)[C@H]1N[C@H]2c3ccc(C4=CCCC4)c(=O)n3C[C@H]2[C@@H]1CO	n	x	x
COc1ccc2c3c([nH]c2c1)[C@@H](CO)N(C(=O)C1CCCC1)CC31CCN(C(=O)NC(C)C)CC1	27	x	x
C[C@@H]1CN([C@@H](C)CO)C(=O)c2cc(NC(=O)Nc3ccc4c(c3)OCO4)ccc2O[C@@H]1CN(C)Cc1ccc(C(=O)O)cc1	39	x	x
COc1ccc2c3c([nH]c2c1)[C@H](CO)N(C(=O)NC(C)C)CC31CN(C(=O)C2CCCC2)C1	67	x	x
O=C(c1ccc(-n2cncn2)c([N+](=O)[O-])c1)N1CCN(S(=O)(=O)c2ccc(Br)cc2)CC1	n	n	n
CCCNC(=O)C[C@@H]1CC[C@@H]2[C@H](COc3ccc(NC(=O)c4cccc(Cl)c4)cc3C(=O)N2C)O1	n	x	x
COc1ccc(NC(=O)N(C)C[C@@H]2Oc3ccc(NC(=O)C4CC4)cc3C(=O)N([C@@H](C)CO)C[C@H]2C)cc1	n	x	x
CO[C@@H]1CC[C@H]2CCN(C)C(=O)CCCN(C)C(=O)c3cc(C#N)ccc3OC[C@@H]1O2	n	x	x
C[C@@H]1CN([C@@H](C)CO)C(=O)c2cc(NC(=O)CCC(F)(F)F)ccc2O[C@@H](C)CCCCO[C@H]1CN(C)C(=O)Nc1ccccc1	n	x	x
Cc1noc(C)c1NC(=O)N(C)C[C@@H]1OCCCC[C@@H](C)Oc2ccc(NS(=O)(=O)c3ccccc3)cc2C(=O)N([C@@H](C)CO)C[C@H]1C	n	x	x
SMILES	ERp5 inh	TbMetRS inhib	PDI inh
Cc1cc2nc(-c3nnnn3Cc3ccccc3)c(=O)[nH]c2cc1C	n	n	x
C/C=C/c1cnc2c(c1)C(=O)N([C@@H](C)CO)C[C@@H](C)[C@@H](CN(C)C(=O)c1cccc(F)c1)O2	n	x	x
COCC(=O)N1CC2(C1)CN(Cc1ccccc1F)[C@H](CO)c1[nH]c3cc(OC)ccc3c12	34	x	x
CO[C@H]1CN(C)C(=O)c2cc(NC(=O)Nc3ccccc3)ccc2OC[C@H](C)N(C(=O)CC2CC2)C[C@H]1C	n	x	x
COc1ccc(NC(=O)CSc2nnc(NC(=O)C3CC3)s2)cc1OC	26	n	n
CC(=O)Nc1cc(OC(C)=O)c2nonc2c1OC(C)=O	x	28	n
CC(=O)N1CCn2c3c(c4cc(C)ccc42)CCCC31 (configuration not stated)	n	n	n
CN(C)Cc1nc2ccccc2c(=O)n1CC(=O)Nc1cccc(S(=O)(=O)N2CCOCC2)c1	n	n	n
O=C(CN1CCOCC1)Nc1ccc(Cl)c(Cl)c1	n	n	n
CS(=O)(=O)N1CCCCN2[C@H](CO)[C@H](c3ccc(Br)cc3)[C@@H]2C1	n	x	x
Cc1noc(C)c1C(=O)OCC(=O)NCCc1ccc(Cl)cc1	x	n	35
CO[C@H]1CN(C)C(=O)c2cc(NC(C)=O)ccc2OC[C@H](C)N(Cc2ccccc2F)C[C@@H]1C	n	x	x
C[C@@H]1CN([C@H](C)CO)C(=O)c2cc(NC(=O)Nc3cccc4ccccc34)ccc2O[C@@H]1CN(C)C(=O)Nc1cccc2ccccc12	33	x	x
COc1ccccc1C#Cc1ccc2c(c1)[C@@H]1[C@@H](CCN1S(=O)(=O)c1cccc(C)c1)[C@H](CO)N2	n	x	x
O=C(O)CSc1nnc2c(n1)[nH]c1ccccc12	n	n	n
CCn1c2ccccc2c2cc(NC(=O)CSc3nnc(-c4ccc(OC)c(OC)c4)n3N)ccc21	x	n	n
C[C@H]1CCCCO[C@@H](CN(C)C(=O)Nc2ccccc2)[C@@H](C)CN([C@@H](C)CO)C(=O)c2cc(NC(=O)Nc3ccc4c(c3)OCO4)ccc2O1	n	x	x
COc1ccc2c3c([nH]c2c1)[C@@H](CO)N(C(=O)C1CCCC1)CC31CN(C(=O)NC(C)C)C1	n	x	x
O=C(NCc1ccccc1)[C@@H]1[C@@H](CO)[C@@H]2Cn3c(cccc3=O)[C@@H]2N1Cc1ccccc1F	n	x	x
CC(C)NC(=O)N(C)C[C@H]1Oc2ccc(NC(=O)CCC(F)(F)F)cc2CC(=O)N([C@@H](C)CO)C[C@H]1C	n	x	x
C[C@@H]1CN([C@@H](C)CO)S(=O)(=O)c2ccc(-c3cncnc3)cc2O[C@H]1CN(C)C(=O)C1CCCCC1	n	x	x
CCCNC(=O)N1C[C@@H]2[C@H](c3ccccc31)[C@H](CO)N2C(=O)Nc1ccc(F)cc1	n	x	x
Cc1ccc2c(c1)c1c3n2CCN(C(=O)CCl)C3CCC1 (configuration not stated)	n	n	59
C[C@@H]1CN([C@H](C)CO)C(=O)c2cc(NC(=O)Nc3ccc(C(F)(F)F)cc3)ccc2O[C@@H]1CN(C)S(=O)(=O)c1ccc(F)cc1	29	x	x
O=C1C[C@@H](c2ccc(O[C@@H]3O[C@H](CO)[C@@H](O)[C@H](O)[C@H]3O)cc2)Oc2cc(O)ccc21	n	n	36
CCCC(=O)N1CC2(C1)CN(C(=O)C1CCCCC1)[C@H](CO)c1[nH]c3cc(OC)ccc3c12	36	x	x
